The subject of experiment [1] is MOLT-4. Description: Inhibitory concentration against MOLT-4 human T-cells. Type of experiment: functional, cell-based.
For experiment [2], the system named is MOLT-4. Nature of the experiment: Inhibitory concentration against MOLT-4 human T-cells; 10e-12. Type of experiment: functional, cell-based.
Experiment [3] concerns 1A9. Nature of the experiment: Inhibitory concentration against human 1A9 ovarian carcinoma cells. Type of experiment: functional, cell-based.
Experiment [4] relates to Staphylococcus aureus. Nature of the experiment: Minimum inhibitory concentration against methicillin resistant Staphylococcus aureus (MRSA). Type of experiment: functional.
Experiment [5] concerns the target Tubulin beta-4B chain (Homo sapiens) (UniProt P68371). Nature of the experiment: (§1) Tubulin polymerization at a concentration of 100 uM incubated for 90 minutes. Type of experiment: functional. An outline of the steps:
(§2)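 Tubulin polymerization was read as percent polymerization, with test drug at 100 µM and a 90 min incubation.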

For experiment [6] the target is unchanged. The description is as §1. An outline of the steps: as §2
Experiment [7] concerns 1A9. Nature of the experiment: Inhibitory concentration against human ovarian 1A9 tumor cells. Type of experiment: functional, cell-based.
Experiment [8] deals with T1, Bile acid receptor (Homo sapiens, UniProt Q96RI1). Nature of the experiment: Effective concentration against farnesoid X receptor (FXR); range is 5-10 uM.
The target in experiment [9] is T1, Bile acid receptor. Description: Effective concentration towards farnesoid X receptor (FXR); Range is 5-10 uM.
The subject of experiment [10] is MCF7. Description: Inhibitory concentration against MCF-7 human breast carcinoma cell line; Inactive upto 1 uM. Type of experiment: functional, cell-based.
Experiment [11] relates to PC-3. Description: Inhibitory concentration against PC-3 human prostate carcinoma cell line; Inactive upto 1 uM. Type of experiment: functional, cell-based.
For experiment [12], the system named is 1A9/ptx-10. Nature of the experiment: Inhibitory concentration against 1A9/PTX10 cell line; Inactive upto 1 uM. Type of experiment: functional, cell-based, Homo sapiens.
The test system of experiment [13] is A2780. Description: Inhibitory concentration against A2780/AD10 cell line; Inactive upto 1 uM. Type of experiment: functional, cell-based, Homo sapiens.
Experiment [14] has as its system A549. Description: Inhibitory concentration against A549 human lung carcinoma cell line; Inactive upto 1 uM. Type of experiment: functional, cell-based.
Experiment [15] relates to 1A9. Nature of the experiment: Inhibitory concentration against 1A9 human ovarian carcinoma cell line; Inactive upto 1 uM. Type of experiment: functional, cell-based.
Experiment [16] can be described thus: Inhibitory concentration against LN229 cell proliferation. Type of experiment: functional, cell-based. Conditions: Homo sapiens, LN-229.
Experiment [17] relates to Staphylococcus aureus. Description: Minimum inhibitory concentration against methicillin resistant Staphylococcus aureus (MRSA); range is 3-12 ug/mL. Type of experiment: functional.
A further experiment relates to OVCAR-3. Description: Cytotoxicity by measuring inhibitory concentration against ovcar-3 tumor cell line; Inactive. Type of experiment: functional, cell-based, Homo sapiens.
In experiment [18] the target is Peptidyl-prolyl cis-trans isomerase FKBP1A (Homo sapiens, UniProt P62942). Nature of the experiment: Inhibitory concentration against binding to FKBP12.
Another experiment has as its target Protein kinase C (PKC). Nature of the experiment: Inhibitory activity against protein kinase C. Type of experiment: protein assay.
Experiment [19] has as its target cAMP-dependent protein kinase (PKA) (Homo sapiens, UniProt P22694+P17612+P22612). Nature of the experiment: Inhibitory constant against the protein kinase A. Type of experiment: protein assay.
Experiment [20] deals with A549. Nature of the experiment: Inhibitory concentration against A549 human lung carcinoma cell line; Range is 2-5 nM. Type of experiment: functional, cell-based.
Experiment [21] concerns 1A9/ptx-10. Description: Inhibitory concentration against 1A9/PTX10 cell line; Range is 2-5 nM. Conditions: Homo sapiens. Type of experiment: functional, cell-based.
Experiment [22] has as its system A2780. Description: Inhibitory concentration against A2780/AD10 cell line; Range is 2-5 nM. Type of experiment: functional, cell-based. Conditions: Homo sapiens.
The subject of experiment [23] is 1A9. Description: Inhibitory concentration against 1A9 human ovarian carcinoma cell line; Range is 2-5 nM. Type of experiment: functional, cell-based.
The subject of experiment [24] is MCF7. Nature of the experiment: Inhibitory concentration against MCF-7 human breast carcinoma cell line; Range is 2-5 nM. Type of experiment: functional, cell-based.
The test system of experiment [25] is PC-3. Description: Inhibitory concentration against PC-3 human prostate carcinoma cell line; Range is 2-5 nM. Type of experiment: functional, cell-based.
The mark [26] stands for this setting: Staphylococcus aureus, read-out: MIC.

These results are taken from ChEMBL document CHEMBL1143652, “Joys of molecules. 2. Endeavors in chemical biology and medicinal chemistry” (J Med Chem, 2005).

Molecules are shown by their SMILES. Values after ≈ are worked out from the molar mass of the structure shown.

Broadly, the IC50 is the concentration needed to halve the response being measured. High values mean lower potency, low ones higher potency. By MIC is commonly meant the smallest concentration in the dilution series that meets the test's criterion for growth inhibition. In general, EC50 refers to the concentration needed to bring the measured effect to its halfway point. Usually Ki stands for the dissociation constant of the complex between target and ligand, obtained from inhibition or displacement. High values mean weaker binding, low ones tighter binding.

Chain of Tubulin beta-4B chain (Homo sapiens) (P68371 whole entry): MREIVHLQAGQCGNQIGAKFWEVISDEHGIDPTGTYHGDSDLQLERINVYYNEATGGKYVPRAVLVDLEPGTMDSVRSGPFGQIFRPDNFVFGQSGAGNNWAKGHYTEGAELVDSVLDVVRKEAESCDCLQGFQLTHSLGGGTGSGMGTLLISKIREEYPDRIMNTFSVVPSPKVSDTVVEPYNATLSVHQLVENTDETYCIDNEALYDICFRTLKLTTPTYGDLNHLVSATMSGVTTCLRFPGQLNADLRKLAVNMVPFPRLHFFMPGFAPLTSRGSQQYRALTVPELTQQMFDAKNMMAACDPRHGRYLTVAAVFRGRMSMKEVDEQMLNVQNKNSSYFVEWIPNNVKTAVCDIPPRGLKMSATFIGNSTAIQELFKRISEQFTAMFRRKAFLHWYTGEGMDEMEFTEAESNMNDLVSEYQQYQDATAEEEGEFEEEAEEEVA
T1 sequence (Q96RI1 whole entry): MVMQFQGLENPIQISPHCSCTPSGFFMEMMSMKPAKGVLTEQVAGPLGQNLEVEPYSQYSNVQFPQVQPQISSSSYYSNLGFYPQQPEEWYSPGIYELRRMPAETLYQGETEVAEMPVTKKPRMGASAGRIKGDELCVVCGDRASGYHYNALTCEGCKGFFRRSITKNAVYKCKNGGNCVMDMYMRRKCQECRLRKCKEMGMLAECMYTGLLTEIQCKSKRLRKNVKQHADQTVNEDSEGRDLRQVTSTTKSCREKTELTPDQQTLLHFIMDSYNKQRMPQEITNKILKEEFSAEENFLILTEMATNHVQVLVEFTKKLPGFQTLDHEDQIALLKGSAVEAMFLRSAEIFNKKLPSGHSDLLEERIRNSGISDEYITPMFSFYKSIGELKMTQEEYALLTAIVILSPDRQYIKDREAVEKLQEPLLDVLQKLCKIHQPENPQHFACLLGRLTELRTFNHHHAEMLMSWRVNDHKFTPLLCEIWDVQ
Chain of Peptidyl-prolyl cis-trans isomerase FKBP1A (P62942 whole entry): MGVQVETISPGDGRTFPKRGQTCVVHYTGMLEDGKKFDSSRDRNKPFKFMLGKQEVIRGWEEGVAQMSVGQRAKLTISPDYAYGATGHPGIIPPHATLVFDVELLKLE

For the compound `CCNC1COC(OC2C(O[C@H]3C#C/C=C\C#C[C@@](C)(O)C(=C/CSC(C)=O)/C3=C(\NC(=O)OC)C(C)=O)OC(C)C(NOC3CC(O)C(SC(=O)c4c(C)c(I)c(OC5OC(C)C(O)C(OC)C5O)c(OC)c4OC)C(C)O3)C2O)CC1OC` (stereo partly specified), the IC50 with MOLT-4 [1] is less than 0.01 nM; in the experiment with MOLT-4 [2], less than 0.001 nM.
Consider `COCn1c(Cl)c2c3c(cccc31)-c1cccc3c1OC[C@@]3(c1ccccc1)c1oc(C)nc1-c1nc(Cl)c-2o1`, for which, in the experiment with 1A9 [3], the IC50 was found to be 3600 nM.
Consider `CC1(C)C=Cc2cc(-c3ccco3)cc(/C=C(/C#N)c3ccc(O)cc3)c2O1`, for which the MIC against Staphylococcus aureus [4] and in the experiment with Staphylococcus aureus [4] (setting [26]) was 2 µg/mL (≈ 5.41 µM) each time.
On to `CO[C@]12C=C[C@](C)(O1)[C@@H](OC(=O)/C=C/c1cn(C)cn1)C[C@H]1C(C)=CC[C@H](C(C)C)[C@H]1/C=C\2COC1OCC(O)C(O)C1OC(C)=O` (stereo partly specified), for which the TP in experiment [5] and in [6] was 54% throughout. Further, in the experiment with 1A9 [7], it took 40 nM to reach half-maximal inhibition (IC50).
On to `COc1c(CN(C(=O)C2CC2)c2ccccc2)ccc2c1OC(C)(C)C=C2`, for which the EC50 on Bile acid receptor [8] and at Bile acid receptor [9] was 10000 nM throughout.
Consider `COC(=O)N/C(C)=C1/C(=C/CSSSC)[C@@](O)(CC=O)C#C/C=C\C#C[C@@H]1O`, for which the IC50 in the experiment with MOLT-4 [1] and in the experiment with MOLT-4 [2] was 0.0012 nM each time.
Regarding `CC(C)[C@@H]1NC(=O)[C@@H](NC(=O)OCc2ccccc2)Cc2ccc3c(c2)[C@]2(C4=C(C=O)N=C1O4)c1cccc(Br)c1N[C@@H]2O3`, the IC50 entry in the experiment with MCF7 [10], with PC-3 [11], in the experiment on 1A9/ptx-10 [12], with A2780 [13], in the experiment with A549 [14] and with 1A9 [15] was “Inactive” each time.
As to `COc1c(C(C)n2cnc3ncccc32)ccc2c1C=CC(C)(C)O2` (stereo unspecified), the IC50 in experiment [16] was 26000 nM. That is a double-digit micromolar value.
In the case of `CC1(C)C=Cc2cccc(/C=C(/C#N)c3ccc(O)cc3)c2O1`, the MIC with Staphylococcus aureus [17] and in the experiment on Staphylococcus aureus [17] (setting [26]) was 12 µg/mL (≈ 39.6 µM) in each case.
As for `CC(=O)O[C@@H]1C2=C(C)[C@H](OC(=O)[C@H](O)[C@@H](NC(=O)c3ccccc3)c3ccccc3)C[C@@](O)([C@@H](OC(=O)c3ccccc3)c3ccccc3[C@H]1OC(C)=O)C2(C)C`, the IC50 result in the experiment on OVCAR-3 was “Not Active”.
Compound `CO[C@H]1C[C@@H]2CC[C@@H](C)[C@@](O)(O2)C(=O)C(=O)N2CCCC[C@H]2C(=O)N[C@H](CCc2ccccc2)C(=O)NCC(=O)N(C)CC(=O)O[C@H]1C` had an IC50 in experiment [18] of 9.6 nM.
Consider `O=C(N[C@@H]1CNCCC[C@H]1OC(=O)c1ccc(C(=O)c2c(O)cccc2C(=O)O)cc1)c1ccc(O)cc1`, for which the Ki at Protein kinase C (PKC) is on record as 80 nM; in [19] it was 3.4 nM.
On to `[H][C@]12Nc3c4cccc3[C@]13C1=C(N=C(O1)[C@H](C(C)C)NC(=O)[C@@H](NC(=O)[C@@H](O)C(C)C)Cc1ccc(c3c1)O2)c1nc(Cl)c(o1)-c1c(Cl)[nH]c2cccc-4c12` [DIAZONAMIDE A], for which the IC50 in the experiment on A549 [20], in the experiment on 1A9/ptx-10 [21], with A2780 [22], in the experiment with 1A9 [23], with MCF7 [24] and in the experiment with PC-3 [25] was 5 nM in each case.
